Measured values as given in ChEMBL document CHEMBL1208732, “Addressing PXR liabilities of phthalazine-based hedgehog/smoothened antagonists using novel pyridopyridazines” (Bioorg Med Chem Lett, 2010).
pEC50, pIC50: −log10 of the molar value.

Legend:
[1] = Metabolic stability in rat liver microsomes assessed as compound turn over after 30 mins; type: ADME, Microsome; conditions: read-out: Activity
How it was run: (§1)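 Percent turnover of compound within 30 min in human or rat liver microsome homogenates.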

[2] = molecular target: T1, Nuclear receptor subfamily 1 group I member 2 (Homo sapiens, UniProt O75469); assay: Activation of human PXR expressed in HepG2 cells assessed as luciferase activity at 2 uM by chemiluminescence assay relative to rifampin; type: cell-based; conditions: hepg2, 2 µM
T1 sequence (O75469 whole entry): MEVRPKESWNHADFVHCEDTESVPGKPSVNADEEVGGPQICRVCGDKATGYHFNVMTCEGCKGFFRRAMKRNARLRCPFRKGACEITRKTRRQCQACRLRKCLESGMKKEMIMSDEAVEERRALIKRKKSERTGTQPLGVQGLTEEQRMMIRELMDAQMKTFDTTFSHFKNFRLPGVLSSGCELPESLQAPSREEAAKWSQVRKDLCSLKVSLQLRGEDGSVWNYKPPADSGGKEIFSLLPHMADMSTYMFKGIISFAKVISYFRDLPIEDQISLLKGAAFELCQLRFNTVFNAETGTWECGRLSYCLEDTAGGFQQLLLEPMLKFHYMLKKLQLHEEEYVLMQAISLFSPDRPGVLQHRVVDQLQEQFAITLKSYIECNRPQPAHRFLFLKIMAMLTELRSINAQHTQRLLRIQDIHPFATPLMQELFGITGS
How it was run: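 HepG2 cells transfected with a luciferase reporter construct driven by human PXR cDNA. Luciferase activity read by chemiluminescence and expressed as percent of the rifampin control.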

[3] = Clearance in rat at 0.5 mg/kg, iv; type: ADME, organism-based; parameters: dose 0.5 mg/kg, route intravenous; conditions: in vivo
How it was run: (§2)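 Pharmacokinetics measured in rat or mouse, with intravenous dosing at 0.5 mg/kg and oral dosing at 2 mg/kg. Reported parameters are iv clearance, Vdss, oral AUC and %F.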

[4] = Volume of distribution at steady state in rat at 0.5 mg/kg, iv and 2 mg/kg, po; type: ADME, organism-based; conditions: in vivo, read-out: Vdss; how it was run: as §2
[5] = Fraction unbound in mouse plasma by ultra centrifugation method; type: ADME, cell-free
[6] = AUC in rat at 2 mg/kg, po; type: ADME, organism-based; parameters: dose 2 mg/kg, route oral; conditions: plasma; how it was run: as §2
[7] = Oral bioavailability in rat at 2 mg/kg; type: ADME, organism-based; conditions: in vivo; how it was run: as §2
[8] = Metabolic stability in human liver microsomes assessed as compound turn over after 30 mins; type: ADME, Microsome; conditions: read-out: Activity; how it was run: as §1
Protein smoothened [9] = molecular target: Protein smoothened (Homo sapiens, UniProt Q99835); assay: Antagonist activity at human Smo receptor in HEPM cells assessed as inhibition of Gli expression after 24 hrs by quantigene assay; type: functional, cell-based
Protein smoothened (Homo sapiens, UniProt Q99835), sequence (Q99835 whole entry): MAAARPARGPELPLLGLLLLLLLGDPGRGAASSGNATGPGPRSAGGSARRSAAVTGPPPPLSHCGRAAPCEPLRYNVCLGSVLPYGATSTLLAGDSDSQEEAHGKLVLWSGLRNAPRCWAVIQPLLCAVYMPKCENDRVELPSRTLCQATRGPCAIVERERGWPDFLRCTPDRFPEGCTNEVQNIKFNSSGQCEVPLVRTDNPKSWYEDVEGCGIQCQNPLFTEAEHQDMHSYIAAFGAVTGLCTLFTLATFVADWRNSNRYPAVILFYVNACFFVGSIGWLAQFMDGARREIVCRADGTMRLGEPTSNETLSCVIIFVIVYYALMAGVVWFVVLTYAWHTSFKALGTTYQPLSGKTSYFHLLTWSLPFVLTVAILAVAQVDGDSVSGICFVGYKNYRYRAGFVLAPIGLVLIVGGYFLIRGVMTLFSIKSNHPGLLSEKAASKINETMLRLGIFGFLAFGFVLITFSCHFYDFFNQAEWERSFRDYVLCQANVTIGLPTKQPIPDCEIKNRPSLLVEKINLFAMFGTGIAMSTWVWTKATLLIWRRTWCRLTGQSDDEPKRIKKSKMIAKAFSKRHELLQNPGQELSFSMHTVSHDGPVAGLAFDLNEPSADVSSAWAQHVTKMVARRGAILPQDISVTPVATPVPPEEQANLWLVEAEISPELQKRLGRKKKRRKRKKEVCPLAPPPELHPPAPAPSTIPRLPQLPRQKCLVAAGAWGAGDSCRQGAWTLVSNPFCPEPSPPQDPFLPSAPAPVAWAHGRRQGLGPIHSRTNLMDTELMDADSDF
How it was run: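 HEPM cells incubated with compound in MEM with 0.5% charcoal-dextran treated FBS and […] myristoylated mouse Shh protein. GLI expression measured 24 h after adding compound and Shh, using a Quantigene assay.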

Protein smoothened [10] = molecular target: Protein smoothened (Mus musculus, UniProt P56726); assay: Antagonist activity at mouse cloned Smo receptor expressed in NIH-3T3 cells co expressing Gli1 binding site after 15 hrs by luciferase reporter gene assay; type: cell-based, NIH3T3
Protein smoothened (Mus musculus, UniProt P56726), sequence (P56726 whole entry): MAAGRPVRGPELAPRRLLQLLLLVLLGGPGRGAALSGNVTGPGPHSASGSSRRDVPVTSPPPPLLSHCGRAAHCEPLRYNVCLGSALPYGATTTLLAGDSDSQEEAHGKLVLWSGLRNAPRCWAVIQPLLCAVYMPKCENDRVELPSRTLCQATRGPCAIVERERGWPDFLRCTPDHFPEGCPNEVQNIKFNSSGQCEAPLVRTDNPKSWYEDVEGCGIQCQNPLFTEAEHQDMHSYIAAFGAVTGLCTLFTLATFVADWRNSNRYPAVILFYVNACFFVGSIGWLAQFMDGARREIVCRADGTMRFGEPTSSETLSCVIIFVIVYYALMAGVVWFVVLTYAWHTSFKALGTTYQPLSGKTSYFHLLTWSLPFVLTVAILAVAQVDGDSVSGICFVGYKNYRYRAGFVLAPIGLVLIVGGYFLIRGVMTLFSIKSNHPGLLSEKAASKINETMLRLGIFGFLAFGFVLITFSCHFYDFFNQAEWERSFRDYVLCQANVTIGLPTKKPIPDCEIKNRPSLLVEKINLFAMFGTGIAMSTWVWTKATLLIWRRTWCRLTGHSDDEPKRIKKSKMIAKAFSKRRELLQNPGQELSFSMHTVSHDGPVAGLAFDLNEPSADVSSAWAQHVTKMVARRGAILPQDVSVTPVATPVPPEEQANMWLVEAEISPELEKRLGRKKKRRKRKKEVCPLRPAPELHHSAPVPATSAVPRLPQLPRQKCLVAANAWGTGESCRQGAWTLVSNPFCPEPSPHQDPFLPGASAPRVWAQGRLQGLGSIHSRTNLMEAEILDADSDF
How it was run: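 Stable NIH-3T3 clone carrying a luciferase reporter (pGL4.16) with five consensus Gli1 binding sites. Cells incubated 15 h with compound in Optimem with 0.5% charcoal-dextran treated FBS and […] myristoylated mouse Shh. Luciferase read with Bright-Glo on a luminometer. Threefold dilution series, run in quadruplicate.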

Mus musculus [11] = assay: Clearance in mouse at 0.5 mg/kg, iv; type: ADME, organism-based; parameters: dose 0.5 mg/kg, route intravenous; conditions: in vivo; how it was run: as §2
Mus musculus [12] = assay: AUC in mouse at 2 mg/kg, po; type: ADME, organism-based, Plasma; parameters: dose 2 mg/kg, route oral; conditions: in vivo; how it was run: as §2
Mus musculus [13] = assay: Reduction of Gli1 expression in po dosed NOD-SCID mouse skin after 6 hrs by RT-PCR analysis; type: functional, organism-based
How it was run: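 Female NOD-Scid mice aged 5–8 weeks had one hind flank shaved, then regrown hair removed with wax strips 4 days later. After 5 days mice were dosed orally with compound or vehicle, and skin was harvested 6 h post-dose into RNALater. Tissue homogenized and RNA purified. Four mice per group, two samples per animal, analysed by Dunnett's method.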

[14] = Volume of distribution at steady state in mouse at 0.5 mg/kg, iv and 2 mg/kg, po; type: ADME, organism-based; conditions: in vivo, read-out: Vdss; how it was run: as §2
Mus musculus [15] = assay: Oral bioavailability in mouse at 2 mg/kg; type: ADME, organism-based; conditions: in vivo; how it was run: as §2

| SMILES | metabolised at 0.5 h [1] [%] | Activity [2] [%] | metabolised at 0.5 h [8] [%] | pIC50 (Protein smoothened [9]) | other results |
| --- | --- | --- | --- | --- | --- |
| O=C(c1ccccc1)N1CCN(c2nnc(-c3ccccc3)c3ccccc23)CC1 | 39 | 12 | – | – | – |
| C[C@@H]1CN(C(=O)c2ccccc2)CCN1c1nnc(-c2ccc(CO)cc2)c2ccccc12 | 15 | 3 | – | – | clearance [3]: 95 mL/min/kg; Vd [4]: 1.8 L/kg |
| C[C@@H]1CN(C(=O)c2ccccc2)CCN1c1nnc(-c2ccc(N(C)C)cc2)c2ccccc12 | – | 17 | – | – | – |
| C[C@@H]1CN(C(=O)c2ccccc2)CCN1c1nnc(-c2ccc(C(F)(F)F)cc2)c2ccccc12 | – | 81 | – | – | fraction unbound [5]: 0.06; AUC [6]: 1200 ng·h/mL |
| C[C@@H]1CN(C(=O)c2ccccc2)CCN1c1nnc(-c2ccccc2)c2ccccc12 | 12 | 30 | – | – | bioavailability [7]: 15%; clearance [3]: 4.67 mL/min/kg; AUC [6]: 1800 ng·h/mL; Vd [4]: 1.7 L/kg |
| O=C(c1ccccc1)N1CCN(c2nnc(-c3ccc(Cl)c(Cl)c3)c3ccccc23)CC1 | 13 | 48 | – | – | – |
| C[C@H]1CN(C(=O)c2ccccc2)CCN1c1nnc(-c2ccccc2)c2ccccc12 | < 10 | 32 | < 10 | – | – |
| C[C@H]1CN(C(=O)c2ccccc2)CCN1c1nnc(-c2ccc(F)cc2)c2ccccc12 | 21 | 61 | < 10 | 7.92 | – |
| C[C@@H]1CN(C(=O)c2ccccc2)CCN1c1nnc(-c2ccc(C(N)=O)cc2)c2ccccc12 | < 10 | 5.9 | < 10 | 7.72 | – |
| C[C@@H]1CN(C(=O)c2ccccc2)CCN1c1nnc(-c2ccc(N3CCOCC3)cc2)c2ccccc12 | 28 | 6.6 | 19 | 7.68 | – |
| C[C@@H]1CN(C(=O)c2ccccc2)CCN1c1nnc(-c2ccc(C(=O)O)cc2)c2ccccc12 | < 10 | 2.7 | < 10 | < 6.00 | – |
| CC(=O)Oc1ccc(-c2nnc(N3CCN(C(=O)c4ccccc4)C[C@H]3C)c3ccccc23)cc1 | > 95 | 6.1 | > 95 | 8.48 | – |
| C[C@@H]1CN(C(=O)c2ccccc2)CCN1c1nnc(-c2ccc(CC(N)=O)cc2)c2ccccc12 | 10 | 2.7 | 10 | 8.32 | bioavailability [7]: 22%; clearance [3]: 18.3 mL/min/kg; AUC [6]: 460 ng·h/mL; Vd [4]: 1.4 L/kg |
| C[C@@H]1CN(C(=O)c2ccccc2)CCN1c1nnc(-c2ccncc2)c2ccccc12 | 36 | 25 | 11 | 7.60 | – |
| C[C@@H]1CN(C(=O)c2ccccc2)CCN1c1nnc(-c2cccnc2)c2ccccc12 | 16 | 23 | 19 | 7.10 | – |
| C[C@@H]1CN(C(=O)c2ccccc2)CCN1c1nnc(-c2ccccn2)c2ccccc12 | 17 | 16 | 12 | 7.24 | – |
| C[C@@H]1CN(C(=O)c2ccccc2)CCN1c1nnc(-n2cccc2)c2ccccc12 | 63 | 12 | 54 | 8.06 | – |
| C[C@@H]1CN(C(=O)c2ccccc2)CCN1c1nnc(-n2ccc3ccccc32)c2ccccc12 | 72 | 74 | 55 | 8.10 | – |
| C[C@@H]1CN(C(=O)c2ccccc2)CCN1c1nnc(-c2ncco2)c2ccccc12 | 22 | 7.8 | < 10 | < 6.00 | – |
| C[C@@H]1CN(C(=O)c2ccccc2)CCN1c1nnc(-n2ccnc2)c2ccccc12 | 16 | 3.7 | < 10 | < 6.00 | – |
| C[C@@H]1CN(C(=O)c2ccccc2)CCN1c1nnc(-c2cncnc2)c2ccccc12 | < 10 | 7.1 | < 10 | < 6.00 | – |
| C[C@@H]1CN(C(=O)c2ccccc2)CCN1c1nnc(-c2ccccc2)c2ncccc12 | – | 4.1 | 13 | 7.18 | – |
| C[C@@H]1CN(C(=O)c2ccccc2)CCN1c1nnc(-c2ccccc2)c2cccnc12 | – | 5.7 | 56 | 7.80 | – |
| C[C@@H]1CN(C(=O)c2ccccc2)CCN1c1nnc(-c2ccccc2)c2cnccc12 | – | 7.5 | 30 | 7.92 | – |
| C[C@@H]1CN(C(=O)c2ccccc2)CCN1c1nnc(-c2ccccc2)c2ccncc12 | – | 4.9 | 13 | 8.24 | bioavailability [7]: 35%; clearance [3]: 7.5 mL/min/kg; pIC50 (Protein smoothened [10]): 8.52; AUC [6]: 1600 ng·h/mL; Vd [4]: 1.4 L/kg |
| C[C@@H]1CN(C(=O)c2ccccc2)CCN1c1nnc(-c2ccc(C(F)(F)F)cc2)c2ccncc12 | < 10 | 9 | 10 | 9.00 | CL (Mus musculus [11]): 10.7 mL/min/kg; fraction unbound [5]: 0.035; bioavailability [7]: 73%; AUC (Mus musculus [12]): 3500 ng·h/mL; clearance [3]: 7.67 mL/min/kg; pEC50 (Mus musculus [13]): 6.34; pIC50 (Protein smoothened [10]): 9.15; AUC [6]: 3300 ng·h/mL; Vd [14]: 2 L/kg; F (Mus musculus [15]): 46%; Vd [4]: 3.5 L/kg |
